Assay results: ChEMBL document CHEMBL1152395, “Scuteflorins A and B, dihydropyranocoumarins from Scutellaria lateriflora” (J Nat Prod, 2009)
Activity calls are given as the source filed them. The rule behind the calls is not given here.

Tests used:
[1] = system: SW1353; experiment: Antiinflammatory activity in PMA-stimulated human SW1353 cells assessed as inhibition of NF-kappaB activation; type: functional, cell-based
Method in brief: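 SW1353 cells were stimulated with PMA, and inhibition of NF-κB-mediated transcription was scored as IC50. Parthenolide was the positive control. Specificity was checked against a Sp-1-dependent luciferase control plasmid.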

[2] = system: Vero; experiment: Cytotoxicity against african green monkey Vero cells upto 50 uM by neutral red assay; type: cell-based; settings: chlorocebus sabaeus
Method in brief: (§1)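 Neutral red uptake assay. Purified compounds were tested up to 50 μM and the methanol extract up to 50 μg/mL. The panel was normal Vero monkey kidney fibroblasts and LLC-PK11 pig kidney epithelial cells, plus solid tumour lines HepG2, SK-MEL, KB, BT-549 and SK-OV-3.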

[3] = Cytotoxicity against pig LLC-PK11 cells upto 50 uM by neutral red assay; type: cell-based, Sus scrofa; method in brief: as §1
[4] = system: SW1353; experiment: Cytotoxicity against human SW1353 cells by neutral red assay; type: cell-based
[5] = molecular target: Transcription factor Sp1 (Homo sapiens) (UniProt P08047); experiment: Inhibition of SP1-dependent luciferase expression
Method in brief: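 Counter-screen in SW1353 cells for inhibition of luciferase expression from a control plasmid driven by Sp-1. It runs alongside the PMA-induced NF-κB transcription assay to exclude nonspecific or cytotoxic effects.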

[6] = system: HepG2; experiment: Cytotoxicity against human HepG2 cells upto 50 uM by neutral red assay; type: functional, cell-based; method in brief: as §1
[7] = system: SK-MEL; experiment: Cytotoxicity against human SK-MEL cells upto 50 uM by neutral red assay; type: functional, cell-based; method in brief: as §1
[8] = system: KB; experiment: Cytotoxicity against human KB cells upto 50 uM by neutral red assay; type: functional, cell-based; method in brief: as §1
[9] = system: BT-549; experiment: Cytotoxicity against human BT549 cells upto 50 uM by neutral red assay; type: functional, cell-based; method in brief: as §1
[10] = system: SK-OV-3; experiment: Cytotoxicity against human SKOV3 cells upto 50 uM by neutral red assay; type: functional, cell-based; method in brief: as §1
[11] = system: HL-60; experiment: Antioxidant activity in human HL60 cells assessed as inhibition of relative oxygen species generation by DCFH-DA method; type: functional, cell-based
Method in brief: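 Intracellular reactive oxygen species generation was measured in myelomonocytic HL-60 cells by the DCFH-DA method. IC50 values were derived, and vitamin C served as positive control. Cytotoxicity in HL-60 cells was checked up to 62.5 μM within this assay.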

[12] = system: HL-60; experiment: Cytotoxicity against human HL60 cells by neutral red assay; type: cell-based

Chain of Transcription factor Sp1 (Homo sapiens) (P08047 whole entry): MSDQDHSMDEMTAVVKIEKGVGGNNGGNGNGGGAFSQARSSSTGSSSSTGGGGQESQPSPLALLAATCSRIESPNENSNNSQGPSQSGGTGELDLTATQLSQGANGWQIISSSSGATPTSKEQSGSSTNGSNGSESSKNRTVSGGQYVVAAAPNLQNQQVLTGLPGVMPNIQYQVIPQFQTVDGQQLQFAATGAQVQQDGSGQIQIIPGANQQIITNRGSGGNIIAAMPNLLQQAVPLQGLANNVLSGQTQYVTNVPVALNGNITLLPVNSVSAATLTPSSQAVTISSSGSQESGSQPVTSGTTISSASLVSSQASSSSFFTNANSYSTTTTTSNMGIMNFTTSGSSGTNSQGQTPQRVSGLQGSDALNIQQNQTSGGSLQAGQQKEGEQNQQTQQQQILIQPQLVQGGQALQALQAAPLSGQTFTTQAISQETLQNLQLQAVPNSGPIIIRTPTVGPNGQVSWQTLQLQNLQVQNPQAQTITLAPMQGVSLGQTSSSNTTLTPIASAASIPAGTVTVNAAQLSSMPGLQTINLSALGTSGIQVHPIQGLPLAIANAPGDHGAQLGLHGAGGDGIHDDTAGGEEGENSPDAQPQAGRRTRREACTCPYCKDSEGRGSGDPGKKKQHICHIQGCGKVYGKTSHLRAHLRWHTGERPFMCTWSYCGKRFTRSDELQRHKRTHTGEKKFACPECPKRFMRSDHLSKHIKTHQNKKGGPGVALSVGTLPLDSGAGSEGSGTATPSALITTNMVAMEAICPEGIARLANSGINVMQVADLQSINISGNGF

SMILES | IC50 [1] | Activity [2] | Activity [3] | Activity [4] | Activity [5] | Activity [6] | Activity [7] | Activity [8] | Activity [9] | Activity [10] | IC50 ([11]; Homo sapiens, HL-60, read-out: IC50) | IC50 ([11]; hl-60) | Activity [12]
C=C1C(=O)O[C@@H]2C3O[C@]3(C)CC/C=C(\C)CC[C@@H]12 (some centres not stated) | 4.1 µM | – | – | – | – | – | – | – | – | – | – | – | –
COc1ccccc1-c1cc(=O)c2c(O)cc(O)c(OC)c2o1 | – | Non-toxic | Non-toxic | Non-toxic | inactive | inactive | inactive | inactive | inactive | inactive | – | – | –
O=C1O[C@H]([C@@H](O)CO)C(O)=C1O [ASCORBIC ACID] | – | – | – | – | – | – | – | – | – | – | 0.01 µM | – | –
CC[C@H](CC[C@@H](C)[C@H]1CC[C@H]2[C@@H]3CC=C4C[C@@H](O)CC[C@]4(C)[C@H]3CC[C@]12C)C(C)C [BETA-SITOSTEROL] | – | Non-toxic | Non-toxic | Non-toxic | inactive | inactive | inactive | inactive | inactive | inactive | – | – | –
O=c1cc(-c2ccccc2)oc2cc(O)cc(O)c12 [CHRYSIN] | 33 µM | Non-toxic | Non-toxic | Non-toxic | inactive | inactive | inactive | inactive | inactive | inactive | – | Not Active | –
CC(C)=CC(=O)O[C@H]1Cc2cc3ccc(=O)oc3cc2OC1(C)C [DECURSIN] | – | Non-toxic | Non-toxic | Non-toxic | inactive | inactive | inactive | inactive | inactive | inactive | – | – | –
COc1c(O)cc2c(c1O)C(=O)C[C@@H](c1ccccc1)O2 [DIHYDROOROXYLIN A] | – | Non-toxic | Non-toxic | Non-toxic | inactive | inactive | inactive | inactive | inactive | inactive | – | – | –
C=C(C)[C@@H]1CC[C@]2(C)CC[C@]3(C)[C@H](CC[C@@H]4[C@@]5(C)CC[C@H](O)C(C)(C)[C@@H]5CC[C@]43C)[C@@H]12 [LUPEOL] | – | Non-toxic | Non-toxic | Non-toxic | inactive | inactive | inactive | inactive | inactive | inactive | – | – | –
COc1c(O)cc2oc(-c3ccccc3)cc(=O)c2c1O [OROXYLIN A] | > 50 µM | Non-toxic | Non-toxic | Non-toxic | inactive | inactive | inactive | inactive | inactive | inactive | – | Not Active | –
CCCCCCCCCCCCCCCC(=O)O [PALMITIC ACID] | – | Non-toxic | Non-toxic | Non-toxic | inactive | inactive | inactive | inactive | inactive | inactive | – | – | –
O=C1C[C@@H](c2ccccc2)Oc2cc(O)cc(O)c21 [PINOCEMBRIN] | – | Non-toxic | Non-toxic | Non-toxic | inactive | inactive | inactive | inactive | inactive | inactive | – | – | –
C[C@@H]1CC[C@]2(C(=O)O)CC[C@]3(C)C(=CC[C@@H]4[C@@]5(C)CC[C@H](O)C(C)(C)[C@@H]5CC[C@]43C)[C@@H]2[C@]1(C)O [POMOLIC ACID] | – | Non-toxic | Non-toxic | Non-toxic | inactive | inactive | inactive | inactive | inactive | inactive | – | – | –
CC(C)=CC(=O)O[C@H]1C(=O)c2cc3ccc(=O)oc3cc2OC1(C)C [SCUTEFLORIN A] | – | Non-toxic | Non-toxic | Non-toxic | inactive | inactive | inactive | inactive | inactive | inactive | – | – | –
C/C=C(/C)C(=O)O[C@H]1C(=O)c2cc3ccc(=O)oc3cc2OC1(C)C [SCUTEFLORIN B] | – | Non-toxic | Non-toxic | Non-toxic | inactive | inactive | inactive | inactive | inactive | inactive | – | – | –
CC1(C)CC[C@]2(C(=O)O)CC[C@]3(C)C(=CC[C@@H]4[C@@]5(C)CC[C@@H](O)[C@](C)(CO)[C@@H]5CC[C@]43C)[C@@H]2C1 [SCUTELLARIC ACID] | – | Non-toxic | Non-toxic | Non-toxic | inactive | inactive | inactive | inactive | inactive | inactive | – | – | –
CC[C@H](CC[C@@H](C)[C@H]1CC[C@H]2[C@@H]3CC=C4C[C@@H](O[C@@H]5O[C@H](CO)[C@@H](O)[C@H](O)[C@H]5O)CC[C@]4(C)[C@H]3CC[C@]12C)C(C)C [SITOGLUSIDE] | – | Non-toxic | Non-toxic | Non-toxic | inactive | inactive | inactive | inactive | inactive | inactive | – | – | –
C[C@H]1[C@H](C)CC[C@]2(C(=O)O)CC[C@]3(C)C(=CC[C@@H]4[C@@]5(C)CC[C@H](O)C(C)(C)[C@@H]5CC[C@]43C)[C@H]12 [URSOLIC ACID] | – | Non-toxic | Non-toxic | Non-toxic | inactive | inactive | inactive | inactive | inactive | inactive | – | – | –
COc1c(O)cc(O)c2c(=O)cc(-c3ccccc3)oc12 [WOGONIN] | 39 µM | Non-toxic | Non-toxic | Non-toxic | inactive | inactive | inactive | inactive | inactive | inactive | – | – | Not Active
